Laboratory results taken from ChEMBL document CHEMBL1250467, “Design, synthesis, and anticonvulsant activity of new N-Mannich bases derived from spirosuccinimides and spirohydantoins” (Bioorg Med Chem, 2010).
pIC50: −log10 of the molar value. Calls of active or inactive are those of the source. The calls are words filed in the database; no cut-off is given here.

What was measured:
Mus musculus [1] = experiment: Anticonvulsant activity in CF1 albino mouse assessed as protection against subcutaneous pentylenetetrazole-induced seizures at 300 mg/kg, ip after 0.5 hrs; format: functional, organism-based; set-up: dose 300 mg/kg
How it was run: (§1)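 Male CF-1 mice; compounds suspended in 0.5% methylcellulose/water and injected ip at 30, 100 and 300 mg/kg. MES, scPTZ (pentylenetetrazole 85 mg/kg sc at the test time) and rotarod neurotoxicity were scored at 0.5 and 4 h. Value is the lowest dose active or toxic in half or more of the animals; signs such as ataxia or tremor were recorded.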

Mus musculus [2] = experiment: Anticonvulsant activity in CF1 albino mouse assessed as protection against subcutaneous pentylenetetrazole-induced seizures at 300 mg/kg, ip after 4 hrs; format: functional, organism-based; set-up: dose 300 mg/kg; how it was run: as §1
Mus musculus [3] = experiment: Anticonvulsant activity in CF1 albino mouse assessed as protection against maximal electroshock-induced seizures at 300 mg/kg, ip after 0.5 hrs; format: functional, organism-based; set-up: dose 300 mg/kg; how it was run: as §1
Mus musculus [4] = experiment: Anticonvulsant activity in CF1 albino mouse assessed as protection against maximal electroshock-induced seizures at 300 mg/kg, ip after 4 hrs; format: functional, organism-based; set-up: dose 300 mg/kg; how it was run: as §1
Mus musculus [5] = experiment: Neurotoxicity in CF1 albino mouse at 300 mg/kg, ip after 4 hrs by rotarod test; format: toxicity, organism-based; set-up: dose 300 mg/kg, route intraperitoneal; details: in vivo; how it was run: as §1
Mus musculus [6] = experiment: Neurotoxicity in ip dosed CF1 albino mouse assessed as dose required to cause toxicity after 0.5 hrs by rotarod test; format: organism-based; details: in vivo; how it was run: as §1
Mus musculus [7] = experiment: Neurotoxicity in ip dosed CF1 albino mouse assessed as dose required to cause toxicity after 4 hrs by rotarod test; format: organism-based; details: in vivo; how it was run: as §1
Mus musculus [8] = experiment: Anticonvulsant activity in ip dosed CF1 albino mouse assessed as dose required to protect against maximal electroshock-induced seizures after 4 hrs; format: functional; how it was run: as §1
Mus musculus [9] = experiment: Anticonvulsant activity in CF1 albino mouse assessed as protection against electrically-induced seizure at 100 mg/kg, ip after 1 hr by 6Hz psychomotor seizure test; format: functional; details: route intraperitoneal
How it was run: (§2)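 Male CF-1 mice, compound suspended in 0.5% methylcellulose/water, given ip at 100 mg/kg; four mice per time point (0.25, 0.5, 1, 2, 4 h). Corneal stimulation with 0.2 ms monopolar rectangular pulses at 6 Hz for 3 s from a constant-current device, mice manually restrained. A mouse counted as protected if normal exploratory behaviour resumed within 10 s; motor impairment was noted alongside.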

Mus musculus [10] = experiment: Anticonvulsant activity in CF1 albino mouse assessed as protection against electrically-induced seizure at 100 mg/kg, ip after 0.5 hrs by 6Hz psychomotor seizure test; format: functional, organism-based; set-up: dose 100 mg/kg; how it was run: as §2
Mus musculus [11] = experiment: Neurotoxicity in CF1 albino mouse at 300 mg/kg, ip after 0.5 hrs by rotarod test; format: toxicity, organism-based; set-up: dose 300 mg/kg, route intraperitoneal; details: in vivo; how it was run: as §1
Mus musculus [12] = experiment: Anticonvulsant activity in ip dosed CF1 albino mouse assessed as dose required to protect against maximal electroshock-induced seizures after 0.5 hrs; format: functional; how it was run: as §1
Mus musculus [13] = experiment: Anticonvulsant activity in CF1 albino mouse assessed as protection against electrically-induced seizure at 100 mg/kg, ip after 4 hrs by 6Hz psychomotor seizure test; format: functional; how it was run: as §2
Mus musculus [14] = experiment: Anticonvulsant activity in CF1 albino mouse assessed as protection against electrically-induced seizure at 100 mg/kg, ip after 0.25 hrs by 6Hz psychomotor seizure test; format: functional, organism-based; set-up: dose 100 mg/kg; how it was run: as §2
Mus musculus [15] = experiment: Anticonvulsant activity in CF1 albino mouse assessed as protection against electrically-induced seizure at 100 mg/kg, ip after 2 hrs by 6Hz psychomotor seizure test; format: functional, organism-based; set-up: dose 100 mg/kg; how it was run: as §2
[16] = Displacement of [3H]batrachotoxin from neurotoxin site 2 of voltage-gated sodium channel in rat forebrain tissue
Rattus norvegicus [17] = experiment: Anticonvulsant activity in Sprague-Dawley rat assessed as protection against maximal electroshock-induced seizures at 30 mg/kg po after 1 hr; format: functional
How it was run: (§3)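 Male Sprague–Dawley rats, four per group, given 30 mg/kg orally as a 0.5% methylcellulose/water suspension. MES protection scored at 0.25, 0.5, 1, 2 and 4 h after dosing, motor impairment checked in parallel; data are the number of the four rats protected.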

Rattus norvegicus [18] = experiment: Anticonvulsant activity in Sprague-Dawley rat assessed as protection against maximal electroshock-induced seizures at 30 mg/kg po after 2 hrs; format: functional; how it was run: as §3
Rattus norvegicus [19] = experiment: Anticonvulsant activity in Sprague-Dawley rat assessed as protection against maximal electroshock-induced seizures at 30 mg/kg po after 0.5 hrs; format: functional; how it was run: as §3
Rattus norvegicus [20] = species on record: Rattus norvegicus; experiment: Protection index, ratio of TD50 for Sprague-Dawley rat by rotarod test to ED50 for Sprague-Dawley rat by maximal electroshock test; format: functional
How it was run: (§4)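 Male Sprague–Dawley rats dosed orally (0.5% methylcellulose/water suspension), groups of eight, tested at the previously estimated time of peak effect. Doses varied until at least three points lay in the 10–90% range of protection (MES, scPTZ) or minimal rotarod neurotoxicity. ED50/TD50 with 95% confidence intervals came from regression; PI = TD50/ED50.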

[21] = Neurotoxicity in po dosed Sprague-Dawley rat by rotarod test; format: toxicity, organism-based; details: in vivo; how it was run: as §4
Rattus norvegicus [22] = experiment: Anticonvulsant activity in po dosed Sprague-Dawley rat assessed as time required to peak protection against seizures; format: functional
Rattus norvegicus [23] = experiment: Anticonvulsant activity in po dosed Sprague-Dawley rat assessed as protection against maximal electroshock-induced seizures; format: functional; how it was run: as §4
Rattus norvegicus [24] = experiment: Anticonvulsant activity in Sprague-Dawley rat assessed as protection against maximal electroshock-induced seizures at 30 mg/kg po after 4 hrs; format: functional; how it was run: as §3
Rattus norvegicus [25] = experiment: Anticonvulsant activity in Sprague-Dawley rat assessed as protection against maximal electroshock-induced seizures at 30 mg/kg po after 0.25 hrs; format: functional; how it was run: as §3
Mus musculus [26] = experiment: Anticonvulsant activity in ip dosed CF1 albino mouse assessed as dose required to protect against subcutaneous pentylenetetrazole-induced seizures after 0.5 hrs; format: functional; how it was run: as §1
Mus musculus [27] = experiment: Anticonvulsant activity in ip dosed CF1 albino mouse assessed as dose required to protect against subcutaneous pentylenetetrazole-induced seizures after 4 hrs; format: functional; how it was run: as §1
Rattus norvegicus [28] = experiment: Anticonvulsant activity in po dosed Sprague-Dawley rat assessed as protection against subcutaneous pentylenetetrazole-induced seizures; format: functional; how it was run: as §4

| SMILES | Activity (Mus musculus [1]) | Activity (Mus musculus [2]) | Activity (Mus musculus [3]) | Activity (Mus musculus [5]) | Activity (Mus musculus [6]) | Activity (Mus musculus [7]) | Activity (Mus musculus [8]) | PI (Rattus norvegicus [20]) | ED50 (Rattus norvegicus [23]) | also measured |
| --- | --- | --- | --- | --- | --- | --- | --- | --- | --- | --- |
| O=C1CC2(CCc3ccccc3C2)C(=O)N1CN1CCN(c2ccccc2F)CC1 (centres undefined) | inactive | inactive | inactive | Non-toxic | 300 mg/kg |  |  |  |  | Activity (Mus musculus [4]): inactive |
| O=C1NC2(CCc3ccccc3C2)C(=O)N1CN1CCN(c2ccc(F)cc2)CC1 (centres undefined) | inactive | inactive | inactive |  | 30 mg/kg | 30 mg/kg |  |  |  | Activity (Mus musculus [4]): inactive |
| O=C1NC2(CCc3ccccc3C2)C(=O)N1CN1CCN(c2cccc(Cl)c2)CC1 (centres undefined) | inactive | inactive | inactive |  | 30 mg/kg | 30 mg/kg | 100 mg/kg |  |  |  |
| O=C1CC2(CCc3ccccc3C2)C(=O)N1CN1CCN(Cc2ccccc2)CC1 (centres undefined) | inactive | inactive |  | Non-toxic |  |  | 300 mg/kg |  |  | Activity (Mus musculus [9]): 25%; Activity (Mus musculus [10]): inactive; Activity (Mus musculus [11]): Non-toxic; Activity (Mus musculus [12]): 300 mg/kg; Activity (Mus musculus [13]): inactive; Activity (Mus musculus [14]): inactive; Activity (Mus musculus [15]): inactive |
| O=C1NC2(CCc3ccccc3C2)C(=O)N1CN1CCN(c2ccccc2)CC1 (centres undefined) | inactive | inactive | inactive |  | 300 mg/kg | 300 mg/kg | 30 mg/kg | >256.78 | 1.88 mg/kg | pIC50 ([16]; read-out: IC50): 5.03; Activity (Rattus norvegicus [17]): 50%; Activity (Rattus norvegicus [18]): 100%; Activity (Rattus norvegicus [19]): 50%; TD50 [21]: > 500 mg/kg; Time (Rattus norvegicus [22]): 6 h; Activity (Rattus norvegicus [24]): 100%; Activity (Rattus norvegicus [25]): 25% |
| O=C1CC2(CCc3ccccc3C2)C(=O)N1CCN1CCN(c2cccc(Cl)c2)CC1 (centres undefined) |  |  |  |  |  |  |  | 2.6 | 23 mg/kg |  |
| O=C1NC2(CCc3ccccc3C2)C(=O)N1CN1CCOCC1 (centres undefined) |  |  |  | Non-toxic | 100 mg/kg |  | 30 mg/kg | >37.55 | 10.7 mg/kg | IC50 [16]: Not Active; Activity (Rattus norvegicus [17]): 50%; Activity (Rattus norvegicus [18]): 75%; Activity (Mus musculus [26]): 100 mg/kg; Activity (Rattus norvegicus [19]): 25%; TD50 [21]: 400 mg/kg; Activity (Mus musculus [12]): 30 mg/kg; Time (Rattus norvegicus [22]): 6 h; Activity (Rattus norvegicus [24]): 100%; Activity (Rattus norvegicus [25]): inactive; Activity (Mus musculus [27]): 100 mg/kg; ED50 (Rattus norvegicus [28]): > 250 mg/kg |
